Tests used:
[1] = Apparent clearance in mouse at 1 mg/kg, iv; assay type: ADME, organism-based; conditions: in vivo
KM12-Luc = test: Antitumor activity against human […] cells xenografted in nude mouse assessed as tumor growth inhibition administered orally once daily for 10 days relative to control; assay type: functional, cell-based; conditions: dose 40-80 mg/kg/day, time 10.0 day
Outline: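 Nu/nu mice given 5 million KM-12-LUC cells in DMEM, 1:1 with matrigel, injected subcutaneously into the right flank; oral gavage started at tumor size 150–200 mm³, 5 mice per group, compound in 0.5% methylcellulose/0.4% Tween 80 in ddH₂O; body weight and tumor volume [(W²×L)/2] measured daily; TGI versus vehicle.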

BaF3 [2] = test: Antitumor activity against mouse BAF3 cells harboring TEL fused TRKC allografted in nude mouse assessed as tumor growth inhibition administered orally once daily for 10 days; assay type: functional, cell-based; conditions: dose 40-80 mg/kg/day, time 10.0 day
Outline: (§1)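 Nu/nu mice given 1 million BaF3 cells (TEL-TRKA, TEL-TRKB, TEL-TRKC, LMNA-TRKA-F589L or LMNA-TRKA-G667S) in DMEM, 1:1 with matrigel, injected subcutaneously into the right flank; oral gavage began at 200–400 mm³, 5 mice per group, compound in 0.5% methylcellulose/0.4% Tween 80 in ddH₂O, 10 days; tumor volume [(W²×L)/2] and body weight recorded daily; TGI versus vehicle.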

[3] = target: Mast/stem cell growth factor receptor Kit (Homo sapiens, UniProt P10721); test: Inhibition of TEL fused KIT (unknown origin) transfected in mouse BAF3 cells assessed as growth inhibition after 72 hrs by CCK8 assay; assay type: cell-based
Outline: (§2)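 TEL-fusion isogenic BaF3 lines were built in-house and grown in RPMI 1640 with 10% FBS and 1% penicillin/streptomycin at 37 °C under 5% CO2. Cells were spun down before use.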

[4] = Tmax in Beagle dog at 1 mg/kg, iv; assay type: ADME, organism-based, Canis lupus familiaris; conditions: in vivo
Outline: (§3)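 Single-dose PK in mice, Sprague Dawley rats and beagle dogs, given i.v. (1 mg/kg) or p.o. (10 mg/kg mice and rats; 5 mg/kg dogs). AUC0-t, T1/2, Tmax and oral bioavailability (F) derived from plasma profiles.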

[5] = Antiproliferative activity against human KM-12-LUC cells harboring […] fused TRKA assessed as growth inhibition after 72 hrs by CCK8 assay; assay type: functional; conditions: KM12-Luc
Outline: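 KM-12-LUC cells seeded at 3 × 10⁴ cells/mL, incubated overnight at 37 °C, 5% CO₂, then medium replaced with fresh medium containing a range of compound concentrations for 72 h; viability read by CCK-8 absorbance at 450 nm, normalized to DMSO control, GI₅₀ from curve fitting.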

[6] = Oral bioavailability in mouse at 10 mg/kg; assay type: ADME, organism-based; conditions: in vivo; outline: as §3
[7] = Cmax in mouse at 1 mg/kg, iv; assay type: ADME, organism-based; parameters: route intravenous, dose 1 mg/kg; conditions: in vivo
[8] = target: VEGFR2 (vascular endothelial growth factor receptor 2), wild type, TEL fusion (Homo sapiens, UniProt P35968); test: Inhibition of wild type TEL fused VEGFR2 (unknown origin) transfected in mouse BAF3 cells assessed as growth inhibition after 72 hrs by CCK8 assay; assay type: cell-based; conditions: mouse BaF3 cells transfected with wild type TEL-fused VEGFR2
[9] = Apparent volume of distribution in Sprague-Dawley rat at 1 mg/kg, iv; assay type: ADME, organism-based; conditions: in vivo, read-out: Vz
BaF3 [10] = test: Antitumor activity against mouse BAF3 cells harboring TEL fused TRKA allografted in nude mouse assessed as tumor growth inhibition at 80 mg/kg, po administered once daily for 10 days relative to control; assay type: functional; conditions: 240 h, time 10 day, read-out: TGI; outline: as §1
[11] = Apparent clearance in Beagle dog at 5 mg/kg, po; assay type: ADME, organism-based, Canis lupus familiaris; conditions: in vivo, read-out: CLz/F (converted)
[12] = Apparent clearance in Beagle dog at 1 mg/kg, iv; assay type: ADME, organism-based, Canis lupus familiaris; conditions: in vivo
BaF3 [13] = test: Antitumor activity against mouse BAF3 cells harboring TEL fused TRKC allografted in nude mouse assessed as tumor growth inhibition at 80 mg/kg, po administered once daily for 10 days relative to control; assay type: functional; conditions: 240 h, time 10 day, read-out: TGI; outline: as §1
[14] = target: T1, High affinity nerve growth factor receptor (Homo sapiens, UniProt P04629); test: Inhibition of human TRKA by Z-LYTE or ADP-Glo assay
Outline: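 Purified kinase proteins tested biochemically in Z'LYTE or ADP-Glo format.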

[15] = target: T1, High affinity nerve growth factor receptor; test: Inhibition of TRKA in human KM-12-LUC cells assessed as reduction in AKT phosphorylation at T308 residue after 2 hrs by Western blot analysis; assay type: cell-based, KM12-Luc
Outline: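 KM-12-LUC (TPM3-TRKA fused colon cancer cells) grown in RPMI 1640 with 10% FBS and 1% penicillin/streptomycin at 37 °C under 5% CO2. Serially diluted compound added for 2 h. Lysates western blotted for phospho-AKT (T308/S473) and phospho-ERK1/2 (T202/Y204).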

[16] = Toxicity in mouse xenografted with mouse BAF3 cells harboring TEL fused TRKC assessed as effect on animals behaviour at 40 to 80 mg/kg, po administered once daily for 10 days; assay type: organism-based; conditions: in vivo, 240 h, dose 40-80 mg/kg/day, time 10 day
Outline: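 nu/nu mice were given subcutaneous right-flank implants in 1:1 DMEM/matrigel: 1 million BaF3 fusion cells or 5 million KM-12-LUC cells. Oral gavage started at 150–200 mm3 (xenograft) or 200–400 mm3 (allograft). Dosing used 40 or 80 mg/kg in HKI vehicle (0.5% methylcellulose/0.4% Tween 80 in ddH2O), with 5 mice per group. Body weight was recorded daily and behaviour observed.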

[17] = target: Platelet-derived growth factor receptor beta (Homo sapiens, UniProt P09619); test: Inhibition of TEL fused PDGFRbeta (unknown origin) transfected in mouse BAF3 cells assessed as growth inhibition after 72 hrs by CCK8 assay; assay type: cell-based; outline: as §2
Platelet-derived growth factor receptor beta, sequence (P09619 whole entry, the tested form may be a part): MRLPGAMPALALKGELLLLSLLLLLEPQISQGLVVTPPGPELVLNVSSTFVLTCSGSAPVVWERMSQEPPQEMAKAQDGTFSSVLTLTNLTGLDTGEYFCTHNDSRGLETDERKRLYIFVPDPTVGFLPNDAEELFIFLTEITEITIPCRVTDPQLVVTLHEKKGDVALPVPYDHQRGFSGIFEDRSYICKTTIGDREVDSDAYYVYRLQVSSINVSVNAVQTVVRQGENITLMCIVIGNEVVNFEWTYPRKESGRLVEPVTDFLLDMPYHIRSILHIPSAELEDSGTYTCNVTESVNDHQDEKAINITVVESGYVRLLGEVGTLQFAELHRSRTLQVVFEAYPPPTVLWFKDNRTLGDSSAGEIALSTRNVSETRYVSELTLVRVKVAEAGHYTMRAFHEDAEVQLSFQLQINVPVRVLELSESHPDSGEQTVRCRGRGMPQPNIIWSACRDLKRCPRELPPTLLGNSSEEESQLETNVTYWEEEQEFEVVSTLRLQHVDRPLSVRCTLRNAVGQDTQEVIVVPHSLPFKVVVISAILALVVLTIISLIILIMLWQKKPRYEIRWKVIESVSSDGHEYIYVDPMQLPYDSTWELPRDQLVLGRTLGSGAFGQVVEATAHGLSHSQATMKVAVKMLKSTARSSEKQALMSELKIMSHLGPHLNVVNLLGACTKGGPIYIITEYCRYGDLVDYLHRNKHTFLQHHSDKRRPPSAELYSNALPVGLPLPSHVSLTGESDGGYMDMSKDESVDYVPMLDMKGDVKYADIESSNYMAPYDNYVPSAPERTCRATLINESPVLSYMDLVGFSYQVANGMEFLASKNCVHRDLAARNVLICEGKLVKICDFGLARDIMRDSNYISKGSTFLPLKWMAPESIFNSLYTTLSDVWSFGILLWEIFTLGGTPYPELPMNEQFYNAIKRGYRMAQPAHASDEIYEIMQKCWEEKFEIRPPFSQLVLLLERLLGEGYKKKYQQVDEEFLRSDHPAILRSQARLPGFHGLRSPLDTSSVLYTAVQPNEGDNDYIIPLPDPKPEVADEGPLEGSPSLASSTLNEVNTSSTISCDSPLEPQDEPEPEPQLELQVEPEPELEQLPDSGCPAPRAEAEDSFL

T1 sequence (P04629 whole entry): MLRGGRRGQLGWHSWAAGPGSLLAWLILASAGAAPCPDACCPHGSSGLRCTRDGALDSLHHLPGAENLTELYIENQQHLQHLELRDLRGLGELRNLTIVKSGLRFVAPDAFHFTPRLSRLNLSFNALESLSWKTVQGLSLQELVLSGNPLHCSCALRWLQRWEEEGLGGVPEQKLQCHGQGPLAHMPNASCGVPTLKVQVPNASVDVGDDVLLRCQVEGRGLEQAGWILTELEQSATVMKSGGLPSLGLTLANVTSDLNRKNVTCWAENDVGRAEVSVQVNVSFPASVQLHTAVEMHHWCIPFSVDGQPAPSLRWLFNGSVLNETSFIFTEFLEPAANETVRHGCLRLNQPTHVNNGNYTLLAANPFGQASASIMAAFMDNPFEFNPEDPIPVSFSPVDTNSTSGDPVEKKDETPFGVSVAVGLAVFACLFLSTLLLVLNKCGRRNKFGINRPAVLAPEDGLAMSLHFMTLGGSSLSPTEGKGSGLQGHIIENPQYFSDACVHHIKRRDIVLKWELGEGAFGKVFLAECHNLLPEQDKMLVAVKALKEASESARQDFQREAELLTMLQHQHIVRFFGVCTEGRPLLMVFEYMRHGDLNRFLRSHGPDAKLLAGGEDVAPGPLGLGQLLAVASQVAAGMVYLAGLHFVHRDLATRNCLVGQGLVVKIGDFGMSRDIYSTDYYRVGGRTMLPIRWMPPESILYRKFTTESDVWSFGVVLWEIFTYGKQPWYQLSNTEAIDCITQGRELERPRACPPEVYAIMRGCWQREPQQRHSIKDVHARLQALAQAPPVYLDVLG
Mast/stem cell growth factor receptor Kit, sequence (P10721 whole entry, the tested form may be a part): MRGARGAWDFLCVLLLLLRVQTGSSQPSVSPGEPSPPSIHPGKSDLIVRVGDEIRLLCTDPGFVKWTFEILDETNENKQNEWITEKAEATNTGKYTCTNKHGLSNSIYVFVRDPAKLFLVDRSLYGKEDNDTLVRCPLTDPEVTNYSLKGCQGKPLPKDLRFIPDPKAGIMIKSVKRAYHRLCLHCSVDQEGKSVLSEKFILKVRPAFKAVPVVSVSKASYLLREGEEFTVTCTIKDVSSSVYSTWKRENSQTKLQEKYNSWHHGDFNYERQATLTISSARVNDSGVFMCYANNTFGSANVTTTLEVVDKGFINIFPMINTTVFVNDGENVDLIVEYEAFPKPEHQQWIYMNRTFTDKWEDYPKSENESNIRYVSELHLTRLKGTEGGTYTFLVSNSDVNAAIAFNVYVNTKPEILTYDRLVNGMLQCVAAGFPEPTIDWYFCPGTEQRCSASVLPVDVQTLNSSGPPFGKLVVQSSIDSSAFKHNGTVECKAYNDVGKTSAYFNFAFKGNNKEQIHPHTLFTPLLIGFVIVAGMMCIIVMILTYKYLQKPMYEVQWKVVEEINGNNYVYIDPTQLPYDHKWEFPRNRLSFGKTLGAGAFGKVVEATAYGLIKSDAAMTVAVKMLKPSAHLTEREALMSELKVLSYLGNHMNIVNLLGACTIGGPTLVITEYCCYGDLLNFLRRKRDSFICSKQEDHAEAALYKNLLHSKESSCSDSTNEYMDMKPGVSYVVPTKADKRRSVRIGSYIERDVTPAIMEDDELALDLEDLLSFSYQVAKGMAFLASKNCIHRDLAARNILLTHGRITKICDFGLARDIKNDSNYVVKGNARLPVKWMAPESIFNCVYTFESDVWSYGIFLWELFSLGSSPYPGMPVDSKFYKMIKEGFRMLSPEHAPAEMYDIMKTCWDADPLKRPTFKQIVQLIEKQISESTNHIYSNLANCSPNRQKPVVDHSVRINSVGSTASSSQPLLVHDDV
VEGFR2 (vascular endothelial growth factor receptor 2), wild type, TEL fusion, sequence (P35968 whole entry, the tested form may be a part): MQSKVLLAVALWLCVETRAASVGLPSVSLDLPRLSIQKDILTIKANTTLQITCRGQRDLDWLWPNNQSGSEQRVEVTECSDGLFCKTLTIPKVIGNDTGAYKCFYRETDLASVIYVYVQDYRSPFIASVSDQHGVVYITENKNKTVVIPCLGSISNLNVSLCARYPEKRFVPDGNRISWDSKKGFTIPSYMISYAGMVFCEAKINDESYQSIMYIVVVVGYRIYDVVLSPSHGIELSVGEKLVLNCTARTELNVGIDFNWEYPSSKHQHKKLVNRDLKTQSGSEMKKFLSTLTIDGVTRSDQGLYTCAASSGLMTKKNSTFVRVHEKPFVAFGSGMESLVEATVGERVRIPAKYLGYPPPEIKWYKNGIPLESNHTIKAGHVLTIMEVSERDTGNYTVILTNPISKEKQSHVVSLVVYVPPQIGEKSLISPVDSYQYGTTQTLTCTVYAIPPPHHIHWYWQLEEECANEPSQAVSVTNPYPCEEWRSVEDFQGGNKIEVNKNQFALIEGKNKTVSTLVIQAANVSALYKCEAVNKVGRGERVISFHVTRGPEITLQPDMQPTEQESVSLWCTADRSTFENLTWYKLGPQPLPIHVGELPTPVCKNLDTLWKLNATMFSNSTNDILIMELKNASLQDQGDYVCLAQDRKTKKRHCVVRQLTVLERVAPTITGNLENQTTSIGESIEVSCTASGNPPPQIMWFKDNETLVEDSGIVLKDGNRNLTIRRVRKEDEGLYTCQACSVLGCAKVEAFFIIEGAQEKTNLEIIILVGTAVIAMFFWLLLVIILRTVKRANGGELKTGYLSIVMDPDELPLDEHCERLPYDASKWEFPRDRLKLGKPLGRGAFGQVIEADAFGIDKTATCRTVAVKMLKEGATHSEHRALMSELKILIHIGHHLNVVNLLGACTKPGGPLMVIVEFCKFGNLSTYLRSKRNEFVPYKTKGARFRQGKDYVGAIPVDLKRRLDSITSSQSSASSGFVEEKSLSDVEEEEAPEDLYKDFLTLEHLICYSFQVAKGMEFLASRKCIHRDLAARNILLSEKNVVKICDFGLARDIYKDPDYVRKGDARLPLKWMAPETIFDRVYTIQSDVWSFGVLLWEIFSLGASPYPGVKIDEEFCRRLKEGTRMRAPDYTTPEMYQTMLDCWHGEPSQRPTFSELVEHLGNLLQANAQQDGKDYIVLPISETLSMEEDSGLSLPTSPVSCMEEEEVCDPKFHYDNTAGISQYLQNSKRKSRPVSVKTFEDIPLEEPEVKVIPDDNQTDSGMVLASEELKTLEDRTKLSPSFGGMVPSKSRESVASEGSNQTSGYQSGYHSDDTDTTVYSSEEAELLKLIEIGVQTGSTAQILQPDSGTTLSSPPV

- CLz/F [1]: 21.7 mL/min/kg
- GI50 [3]: 923 nM
- Tmax [4]: 4.8 min
- bioavailability [6]: 20%
- Cmax [7]: 1110 ng/mL
- Vd [9]: 9.68 L/kg
- CL/F [11]: 140 mL/min/kg
- CLz/F [12]: 47.68 mL/min/kg
- IC50 [14]: 10.5 nM
- EC50 [15]: < 30 nM
- GI50 [17]: 1.4 nM
SMILES: Cc1nc(NC(=O)CN2CCN(C)CC2)sc1-c1ccc2c(/C=C/c3ccccn3)n[nH]c2c1
- Activity (KM12-Luc): Dose-dependent effect
- Activity (BaF3 [2]): Dose-dependent effect
- GI50 [5]: 2 nM
- GI50 at 72 h [8]: 1180 nM
- inhibition in vivo at 80 mg/kg/day (BaF3 [10]): 67.5%
- inhibition in vivo at 80 mg/kg/day (BaF3 [13]): 57.5%
- Activity [16]: Non-Toxic

— ChEMBL document CHEMBL4765452, “Discovery of (E)-N-(4-methyl-5-(3-(2-(pyridin-2-yl)vinyl)-1H-indazol-6-yl)thiazol-2-yl)-2-(4-methylpiperazin-1-yl)acetamide (IHMT-TRK-284) as a novel orally available type II TRK kinase inhibitor capable of overcoming multiple resistant mutants” (Eur J Med Chem, 2020)
